One compound from ChEMBL document CHEMBL2440054, “Largazole Arrests Cell Cycle at G1 Phase and Triggers Proteasomal Degradation of E2F1 in Lung Cancer Cells” (ACS Med Chem Lett, 2013) can be followed below.

The source made the active and inactive calls. No cut-off for these calls is given here.

Assay [1] relates to A549. Kind of assay: Effect on CDK2 protein expression in human A549 cells at 0.1 uM after 6 to 36 hrs by Western blotting analysis. It counts as functional, cell-based. Summed up:
(§1)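 A549 cells exposed to 0.1 μM largazole over a time course, lysed, and Western blotted for cyclin D1, CDK2, CDK4, p21 and p27.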
On the technique in general: Immunoblotting shows a protein as a band on a membrane.

Assay [2] deals with Histone deacetylase 1 (Homo sapiens) (UniProt Q13547). Conditions: A549, 0.1 uM.
Assay [3] concerns A549. Briefly: Cell cycle arrest in human A549 cells assessed as accumulation at S phase at 0.1 uM after 24 hrs by propidium iodide staining-based flow cytometric analysis (reference value: 48%). It counts as functional. A general note: Flow cytometry measures light scatter and fluorescence of single cells or particles in a stream.
Assay [4] has as its target Transcription factor E2F1 (Homo sapiens) (UniProt Q01094). Briefly: Induction of E2F1 degradation in human A549 cells at 0.1 uM after 12 hrs by Western blotting analysis in presence of proteasome inhibitor bortezomib. It counts as cell-based. Summed up: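 A549 cells pretreated 2 h with bortezomib (100 nM) or MG-132 (10 μM), then given largazole 0.1 μM for a further 12 h. Lysates Western blotted for E2F1.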

In a further assay the test system is NCI-H460. Kind of assay: Growth inhibition of human NCI-H460 cells at 0.1 uM after 24 to 48 hrs by trypan blue exclusion assay. It counts as functional, cell-based. Summed up:
(§2)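 Cells treated with largazole for indicated times. Viability evaluated by trypan blue exclusion.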

The nature of assay [5]: Cytotoxicity against human GLC82 cells after 48 hrs by CCK-8 assay. It counts as functional, cell-based. Conditions: GLC82, 48 h. Summed up: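 Cells treated with a range of largazole concentrations for 48 h. Proliferation read by CCK-8 assay; IC50 derived from the concentration series.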
A general note: Formazan colour is commonly taken as a measure of viable cells.

In assay [6] the test system is A549. Briefly: Cell cycle arrest in human A549 cells assessed as accumulation at G2 phase at 0.1 uM after 24 hrs by propidium iodide staining-based flow cytometric analysis (reference value: 3.7%). It counts as functional.
For assay [7], the target named is Histone deacetylase 1 (Homo sapiens) (UniProt Q13547). The following applies: A549, 0.1 uM. The source holds these as a separate data set.
In assay [8] the test system is A549. Briefly: Induction of apoptosis in human A549 cells assessed as effect on caspase-8 protein expression at 0.1 uM after 48 hrs by Western blotting analysis. It counts as functional, cell-based. Summed up: (§3)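 A549 cells given largazole 0.1 μM for indicated times, lysed, and Western blotted for pro-/cleaved caspase-9, caspase-8, pro-/active caspase-3 and PARP.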

The test system of assay [9] is A549. Kind of assay: Induction of apoptosis in human A549 cells assessed as downregulation of pro-caspase-9 protein expression at 0.1 uM after 48 hrs by Western blotting analysis. It counts as functional, cell-based. Summed up:
as §3

Assay [10] addresses T1, Retinoblastoma-associated protein (Homo sapiens) (UniProt P06400).
T1 sequence (whole entry): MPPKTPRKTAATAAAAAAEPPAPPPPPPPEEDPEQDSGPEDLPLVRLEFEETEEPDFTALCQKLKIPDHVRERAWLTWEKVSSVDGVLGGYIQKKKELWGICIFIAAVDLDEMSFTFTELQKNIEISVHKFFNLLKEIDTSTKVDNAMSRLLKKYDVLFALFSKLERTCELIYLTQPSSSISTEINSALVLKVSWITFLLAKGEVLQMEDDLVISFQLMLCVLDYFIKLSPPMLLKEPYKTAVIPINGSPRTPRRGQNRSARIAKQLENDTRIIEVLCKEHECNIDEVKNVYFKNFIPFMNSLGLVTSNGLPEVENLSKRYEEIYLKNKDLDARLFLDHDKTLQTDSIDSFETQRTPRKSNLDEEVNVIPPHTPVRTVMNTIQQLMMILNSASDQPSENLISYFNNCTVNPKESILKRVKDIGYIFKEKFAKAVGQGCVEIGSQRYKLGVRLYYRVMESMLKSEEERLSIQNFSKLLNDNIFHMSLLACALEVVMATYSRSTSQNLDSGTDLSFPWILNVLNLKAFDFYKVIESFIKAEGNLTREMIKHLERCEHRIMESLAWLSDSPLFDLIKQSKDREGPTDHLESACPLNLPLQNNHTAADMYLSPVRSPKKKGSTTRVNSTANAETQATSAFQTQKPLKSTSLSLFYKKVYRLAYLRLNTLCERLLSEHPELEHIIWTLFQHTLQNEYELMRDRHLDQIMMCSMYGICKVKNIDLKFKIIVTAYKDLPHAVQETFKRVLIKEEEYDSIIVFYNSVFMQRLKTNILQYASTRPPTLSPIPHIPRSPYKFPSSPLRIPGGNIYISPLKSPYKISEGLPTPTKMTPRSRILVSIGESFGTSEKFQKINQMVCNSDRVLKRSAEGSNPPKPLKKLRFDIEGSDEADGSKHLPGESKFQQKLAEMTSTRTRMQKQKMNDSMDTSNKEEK
Briefly: Dephosphorylation of Rb in human A549 cells at 0.1 uM after 6 to 12 hrs by Western blotting analysis. It counts as cell-based.

For assay [11], the target named is Transcription factor E2F1 (Homo sapiens) (UniProt Q01094). Briefly: Induction of E2F1 ubiquitination in human A549 cells at 0.1 uM after 8 hrs by immunoprecipitation and Western blotting analysis. It counts as cell-based. Summed up:
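Lysates of A549 cells given 0.1 μM largazole for 8 h were immunoprecipitated with anti-E2F1 and probed by Western blot with anti-ubiquitin.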

Assay [12] concerns A549. Briefly: Induction of apoptosis in human A549 cells assessed as increase in cleaved caspase-3 level at 0.1 uM after 48 hrs by Western blotting analysis. It counts as functional, cell-based. Summed up:
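A549 cells exposed to 0.1 μM for a time course, then lysed and Western blotted. Read-outs are pro- and cleaved caspase-9, pro- and active caspase-3, and cleaved PARP.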

For assay [13], the target named is T1, Retinoblastoma-associated protein (Homo sapiens). Briefly: Dephosphorylation of Rb in human A549 cells assessed as increase in Rb-E2F1 interaction at 0.1 uM after 8 hrs by immunoprecipitation and Western blotting analysis. It counts as cell-based. Summed up: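 A549 cells treated with 0.1 μM largazole for 8 h and lysed. Lysates immunoprecipitated, then Western blotted with the indicated antibodies.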

Assay [14] has as its target Histone deacetylase 1 (Homo sapiens) (UniProt Q13547). Conditions: NCI-H460, 0.1 uM.
The subject of assay [15] is A549. Briefly: Downregulation of E2F1 in human A549 cell cytoplasm at 0.1 uM after 6 to 24 hrs by Western blotting analysis. It counts as functional, cell-based. Summed up: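 A549 cells exposed to 0.1 μM largazole for indicated times. Cytoplasmic and nuclear fractions separated, then Western blotted for E2F1.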
Assay [16] deals with A549. Briefly: Effect on cyclin D1 protein expression in human A549 cells at 0.1 uM after 6 to 36 hrs by Western blotting analysis. It counts as functional, cell-based. Summed up:
as §1

Assay [17] has as its system A549. Kind of assay: Growth inhibition of human A549 cells at 0.1 uM after 24 to 48 hrs by trypan blue exclusion assay. It counts as functional, cell-based. Summed up: as §2
Assay [18] deals with Histone deacetylase 1 (Homo sapiens) (UniProt Q13547). The following applies: A549, 0.01 to 1 uM.
Assay [19] has as its target Transcription factor E2F1 (Homo sapiens) (UniProt Q01094). Briefly: Inhibition of E2F1 in human A549 cells assessed as downregulation of PCNA gene expression at 0.1 uM after 6 to 36 hrs by RT-PCR analysis. It counts as cell-based. Summed up: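 A549 cells given 0.1 μM over a time course. RNA extracted and RT-PCR run with gene-specific primers. Bands quantified by densitometry and normalized to GAPDH.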

Assay [20] deals with A549. Briefly: Downregulation of E2F1 protein expression in human A549 cells after 12 hrs by Western blotting analysis. It counts as functional, cell-based. Summed up:
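A549 cells treated with 0.1 μM largazole over a time course, or with a range of concentrations for 12 h. Lysates Western blotted for E2F1.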

Transcription factor E2F1 (Homo sapiens), sequence (Q01094 whole entry): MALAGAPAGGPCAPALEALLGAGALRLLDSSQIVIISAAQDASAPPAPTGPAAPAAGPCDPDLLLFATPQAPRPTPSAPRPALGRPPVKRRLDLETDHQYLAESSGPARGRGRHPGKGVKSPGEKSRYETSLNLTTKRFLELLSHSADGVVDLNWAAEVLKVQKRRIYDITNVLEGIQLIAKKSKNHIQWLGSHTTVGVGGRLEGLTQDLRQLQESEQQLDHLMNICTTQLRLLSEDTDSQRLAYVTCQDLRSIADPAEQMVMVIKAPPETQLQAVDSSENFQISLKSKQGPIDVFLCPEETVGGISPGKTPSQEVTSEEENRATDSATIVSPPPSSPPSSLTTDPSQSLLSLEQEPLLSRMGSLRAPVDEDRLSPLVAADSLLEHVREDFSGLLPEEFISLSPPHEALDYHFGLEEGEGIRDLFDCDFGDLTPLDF
Histone deacetylase 1 (Homo sapiens), sequence (Q13547 whole entry): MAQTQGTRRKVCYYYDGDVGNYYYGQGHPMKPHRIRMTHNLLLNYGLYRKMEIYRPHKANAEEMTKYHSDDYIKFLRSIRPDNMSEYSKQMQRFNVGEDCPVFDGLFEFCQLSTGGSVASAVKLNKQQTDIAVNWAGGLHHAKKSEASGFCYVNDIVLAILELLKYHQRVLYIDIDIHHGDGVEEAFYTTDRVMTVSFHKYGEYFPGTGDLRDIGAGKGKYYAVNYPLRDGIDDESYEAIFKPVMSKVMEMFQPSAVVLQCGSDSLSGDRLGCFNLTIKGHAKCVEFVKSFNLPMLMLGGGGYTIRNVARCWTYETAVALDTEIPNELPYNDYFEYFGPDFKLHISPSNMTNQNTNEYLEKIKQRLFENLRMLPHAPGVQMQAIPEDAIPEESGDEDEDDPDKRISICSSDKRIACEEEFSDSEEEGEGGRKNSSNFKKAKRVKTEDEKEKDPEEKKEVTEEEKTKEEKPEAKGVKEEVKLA

As usually defined, the IC50 is the concentration at which inhibition is half-maximal. Take `CCCCCCCC(=O)SCC/C=C/[C@@H]1CC(=O)NCc2nc(cs2)C2=N[C@@](C)(CS2)C(=O)N[C@@H](C(C)C)C(=O)O1` [LARGAZOLE]: the outcome (in the assay with A549 [1]; in assay [4]; in the assay with A549 [8]; in the assay on A549 [16]) was inactive. The inhibition entry in assay [2], in [7], in assay [14], in [18] and in [19] was “Active” each time. In addition, the results for the Activity in the assay with A549 [3], in the assay on A549 [6] and in the assay with A549 [20] were 8.5%, 3.3% and “Dose-dependent effect”, respectively. Also, the “growth inhibition (GI)” value in the assay with NCI-H460 and with A549 [17] was “Active” throughout. In assay [5], this compound gave an IC50 of 190 nM. Moreover, the result (with A549 [9]; in assay [10]; in assay [11]; in the assay with A549 [12]; in assay [13]; in the assay on A549 [15]) was Active.
